The entries come from a sample that favours hits as a whole.
Cardio protect – modulators protecting cardiomyocytes from myocardial damage; AID 588492; protection from H2O2 cell death, % at 20 µM; actives 0.63% (n = 360,000); H9c2 cardiomyocytes, H2O2 injury protection, ATPLite, 2 h;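 active = compounds giving at least 50% protection of heart cells from peroxide-induced death in the single-dose screen, raw or plate-pattern-corrected value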;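 note: 0% = DMSO wells with peroxide and 100% = DMSO wells without peroxide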
CHOP inhibitor – blocks CHOP induction under ER stress. actives 3.8% (n = 220,000). inhibition, % at 10 µM. CHO-K1 CHOP-promoter luciferase, tunicamycin-induced, 15-18 h;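 active = compounds that reduced the stress-induced luciferase reporter signal by more than about 70% of percent inhibition, limit read from the data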;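 note: 0% = tunicamycin plus vehicle and 100% = wells without tunicamycin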
XBP1 UPR activ – activators of adaptive arm of unfolded protein response (XBP1); CHO-XBP1 luciferase reporter, IRE1-XBP1 UPR activation, luminescence; percent of tunicamycin response, DMSO as zero; activation, % at 20 µM; actives 0.33% (n = 330,000); AID 463104;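 active = versus positive control, 20 µM dose yields 30% or more activation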;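 note: 100% = tunicamycin at 10 µg/mL and 0% = DMSO only wells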
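Signal: luciferase luminescence; Assay system: CHO-XBP1 luciferase reporter cells; Amount: one thousand reporter cells per well; Dosing: 20 µM single concentration, DMSO 1%; Benchmarks: high control tunicamycin 10 µg/mL final, low control DMSO vehicle only; Schedule: 6 h compound exposure at 37 °C, 5% CO2; Evaluation: percent activation relative to tunicamycin reference.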
hiPSC survival – hiPSC single-cell survival enhancement | ATPlite luminescence; 100% = ROCK inhibitor wells, 0% = DMSO | survival enhancement, % at 20 µM | actives 0.044% (n = 360,000); in the data active = survival enhancement above about 18%;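 note: cells exposed to compounds for 16 hours before the ATP read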
UPR CHOP act – activators of apoptotic arm of unfolded protein response (CHOP). activation, % at 10 µM. AID 449763. CHO-CHOP luciferase reporter, UPR activation, luminescence; percent of tunicamycin response over DMSO baseline. actives 0.34% (n = 330,000);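 active = at 10 µM dose, activation of 40% or more, normalized to positive control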;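 note: 100% = tunicamycin at 10 µg/mL and 0% = DMSO alone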
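System: CHO CHOP reporter cells. Amount: 500 cells per well. Buffer or medium: F12 medium, 10% FBS. Compound dosing: one dose, 10 µM in 0.5% DMSO. Incubation: 6 h compound exposure at 37 °C after overnight seeding. Technique: Steady-Glo luciferase luminescence. Benchmarks: tunicamycin and DMSO controls.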
An asterisk follows results filed as active; . = no result given.

SMILES	Cardio protect	CHOP inhibitor	XBP1 UPR activ	hiPSC survival	UPR CHOP act
CCOC(=O)C1CCN(C(=O)CCc2c(C)nc3cc(-c4ccccc4)nn3c2C)CC1	-0.7	23.9	-1.0	0.3	2.3
COc1ccc(OC)c(NC(=O)COC(=O)c2c3c(nc4ccccc24)CCCC3)c1	56.4*	5.1	-1.7	4.3	3.4
COc1ccc2c(c1OC)C(CC(C)=O)N1CCc3cc4c(cc3C1C2=O)OCO4 (stereo not given)	4.4	.	.	2.6	.
CC(C)(C)NS(=O)(=O)c1ccc(NC(=O)C(Sc2ccccc2)c2ccccc2)cc1 (stereo not given)	-13.4	75.1*	2.3	-0.5	0.4
Cc1ccc(NC2=C/C(=N/S(=O)(=O)c3cccs3)c3ccccc3C2=O)cc1	-17.7	97.9*	-5.5	-2.2	-3.3
Cc1ccccc1S(=O)(=O)NC(=O)C1(C)CCN1C(=O)CC1CCCC1 (stereo not given)	10.1	.	.	1.6	.
Cc1ccccc1N1C(=O)C(Cl)=C(N2CCCCCC2)C1=O	-2.6	80.5*	-0.4	3.2	-3.6
CC(C)(C)Cc1c(-c2ccc(C#N)cc2)nc2ccc(Cl)cn12	6.8	.	.	-2.5	.
COc1ccccc1Cc1c(-c2cccc(Br)c2)nc2ccc(Cl)cn12	-5.1	.	.	1.0	.
O=[N+]([O-])c1ccc(COc2ccc(-c3[nH]ncc3-c3ccc(Cl)cc3)c(O)c2)cc1	-11.2	81.5*	-0.1	-0.3	2.2
Cc1cc(C)c(C)c(S(=O)(=O)N2CCN(C(=O)c3cc(=O)[nH]c4ccccc34)CC2)c1C	78.6*	-7.8	-1.3	-1.4	4.6
CCC(=O)OCOc1ccc(/C=C2/CCC(CN(C)C)C2=O)cc1 (stereo not given)	-22.8	.	.	10.0	.
COc1ccc(Oc2nc(-c3ccccc3)ncc2S(=O)(=O)c2ccccc2)cc1	-23.8	73.3*	-1.9	-1.2	-1.2
Cc1cc(C)n2nc(SCC(=O)N3CC(C)CC(C)C3)nc2n1 (stereo not given)	-3.8	.	-0.5	3.4	0.1
O=C(/C=C/c1ccccc1)NC(=S)NNC(=O)c1ccco1	9.9	19.6	1.6	5.3	1.0
Cc1cc(NS(=O)(=O)c2ccc(NC(=O)C(c3ccccc3)c3ccccc3)cc2)no1	-3.0	91.4*	1.7	-1.6	0.1
CCN1C[C@@H]2[C@@H]3C(=O)N(Cc4ccccc4)C(=O)[C@@H]3[C@](Cc3ccccc3)(C1=O)N2C(=O)c1ccc(Br)cc1	-2.0	.	.	-1.5	.
CCC(=O)OC1(C)C(=O)C2=COC(c3ccc(OC)cc3)=CC2=C(Br)C1=O (stereo not given)	2.3	29.5	3.5	-1.4	0.9
CCCCN(C=O)c1c(CC)nc2ccc(C(=O)N(C)Cc3ccco3)cn12	8.2	.	.	1.2	.
CC1CCN(c2nc(-c3ccncc3)nc3ccccc23)CC1	-9.7	12.9	3.3	3.6	0.4
CCCS(=O)(=O)NC(=O)C1(C)CCCN(C(=O)c2cc(F)ccc2C)C1 (stereo not given)	-1.9	.	.	0.7	.
CCCCN1C(=O)C(CC(=O)NC2CC2)CC(C(=O)N(CC)CC)=C1C (stereo not given)	14.2	.	.	0.4	.
Cc1ccc(-n2c(C)cc(/C=c3/sc4nc5ccccc5n4c3=O)c2C)cc1	.	84.7*	-13.8	.	-8.9
O=S(=O)(c1ccc(Cl)cc1)N1CCN(C(=S)Nc2ccc(F)c(Cl)c2)CC1	-3.3	77.6*	-2.9	-0.9	-1.0
Cc1ccc(C)c(Sc2ccc(NC(=O)CCN3C(=O)NC4(CCCC4)C3=O)cc2)c1	-4.2	.	2.9	1.1	-2.6
SMILES	Cardio protect	CHOP inhibitor	XBP1 UPR activ	hiPSC survival	UPR CHOP act
Cc1cccc(C)c1OCC(O)CN1CCC(CN2C(=O)c3cccc4cccc(c34)C2=O)CC1 (stereo not given)	-21.1	79.2*	-1.4	-1.5	5.6
C/C(=N\NC(=O)c1cc(-c2cccnc2)nc2ccccc12)c1ccccc1O	59.6*	34.7	1.8	3.9	2.3
N#Cc1ccccc1OCC(=O)Nc1ccc2c(c1)OCO2	-12.6	.	.	-2.7	.
COc1ccc(CCNc2oc(COc3ccccc3F)nc2C#N)cc1	28.0	86.6*	0.6	0.2	-0.2
CC(C)CN(CC(C)C)c1nnc(NC(=O)Cn2c(=O)oc3ccccc32)s1	-0.1	78.8*	2.3	-2.2	-0.3
O=c1cc(CO)[nH]nc1CO	-2.2	.	.	5.5	.
COc1ccc(C2CCCCCN2C(=O)C2CCN(S(=O)(=O)c3ccc(C)cc3)CC2)cc1 (stereo not given)	0.4	.	.	-2.0	.
CSc1ncccc1C(=O)N1CCC(C)(C(=O)O)C1 (stereo not given)	2.0	.	.	-1.2	.
Cc1ccc(-c2nc(-c3ccccn3)no2)cc1Cl	-24.7	82.7*	-7.8	-4.2	-8.5
CCc1ccc(-c2nc(CN3CCC(C(=O)N4CCN(c5ccccn5)CC4)CC3)c(C)o2)cc1	-12.0	50.8	7.2	0.8	2.4
CCOc1cc(C(=O)OCC(=O)Nc2cc(C)on2)ccc1OCC(C)C	-5.4	94.0*	-3.2	3.2	0.3
COCCOC(=O)N1CCCCC1c1cc(C(=O)NCc2ccc(Cl)c(Cl)c2)no1 (stereo not given)	-0.5	.	.	-0.4	.
S=C(NCCC(c1ccccc1)c1ccccc1)Nc1ccc(Cl)cc1	-26.0	78.0*	-1.0	-2.0	0.5
C[C@H](Cc1ccccc1)Nc1ncnc2c1ncn2[C@@H]1O[C@H](CO)[C@H](O)C1O (stereo not given in full)	.	23.1	.	.	.
Cc1ccc(/C(N)=N/OC(=O)COc2ccccc2Cl)cc1	-15.3	70.2*	-0.2	-1.7	4.0
N#CCc1ccc(-c2cccc3nccn23)cc1	12.6	.	.	0.7	.
O=C(CSC1=NS(=O)(=O)c2ccccc2N1)Nc1ccccc1F	-2.7	.	4.8	-0.4	2.2
Cc1ccc(Sc2ccc(NC(=O)CCl)cc2)c(C)c1	.	83.7*	2.4	.	19.8
Cc1ccc(-c2nc(NCc3ccco3)n(C(=O)c3ccco3)n2)cc1	-6.6	-23.8	-2.2	-0.3	5.5
C[C@@H]1CN([C@@H](C)CO)C(=O)c2cc(C#Cc3ccccc3)cnc2O[C@H]1CN(C)C(=O)c1ccccc1F	25.1	.	.	-1.8	.
COc1ccc(-c2coc3cc4oc(=O)cc(C)c4cc23)cc1F	-5.8	-5.6	2.8	2.0	1.8
CCCC(=O)n1nc(-c2ccc(Cl)cc2)nc1SC	1.4	78.0*	5.2	-1.3	5.1

High-throughput results deposited in PubChem BioAssay by several laboratories.
